The source of these data is ChEMBL document CHEMBL1138250, “Spiro- and dispiro-1,2-dioxolanes: contribution of iron(II)-mediated one-electron vs two-electron reduction to the activity of antimalarial peroxides” (J Med Chem, 2007).

Usually IC50 stands for the concentration needed to halve the response being measured.

≈ marks a conversion by molar mass, not a printed value.

In one assay the test system is Plasmodium falciparum. As to the kind of experiment: Antimalarial activity against chloroquine-resistant Plasmodium falciparum K1.
Conditions: not given
It is filed as functional, organism-based. The procedure, abridged: (§1)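 IC50 (ng/mL) against P. falciparum blood stages, K1 (chloroquine-resistant) and NF54 (chloroquine-sensitive), reported as the mean of n = 2-3 determinations; individual measurements generally within 50% of each other.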
`CC(C)(C)C1CCC2(CC1)CC1(CCCCC1)OO2` (stereo not drawn) displayed an IC50 of 0.063 µg/mL (≈ 0.236 µM).
Compound `c1ccc(C2CCC3(CC2)CC2(CCCCC2)OO3)cc1` (stereo not drawn) yielded a half-maximal inhibitory concentration (IC50) of 0.041 µg/mL (≈ 0.143 µM).
Same read-out and setting: next, `C1CCC2(CC1)CC1(CCCC1)OO2`: 0.041 µg/mL (≈ 0.209 µM).
On the same count and under the same terms, next, `c1ccc(C2CCC3(CC2)CC2(CCCC2)OO3)cc1` (stereo not drawn): 0.038 µg/mL (≈ 0.14 µM).
For the compound `CCCC1(CCC)CC2(CCCCC2)OO1`, half-maximal inhibition (IC50) was put at 0.23 µg/mL (≈ 1.02 µM).
The same measure, in the same setting: the same measure for `CCOC(=O)CCC1(C)CC2(CCCCC2)OO1` (stereo not drawn): 0.048 µg/mL (≈ 0.187 µM); for `CC1(CCC(=O)O)CC2(CCCCC2)OO1` (stereo not drawn): over 1 µg/mL.
Still for that read-out and setting: the same measure for `CC1(CCCO)CC2(CCCCC2)OO1` (stereo not drawn): 0.05 µg/mL (≈ 0.233 µM).
Compound `C1CCC2(CC1)CC1(OO2)C2CC3CC(C2)CC1C3` (stereo not drawn) yielded an IC50 of 0.77 µg/mL (≈ 2.93 µM).
As for `c1ccc(C2CCC3(CC2)CC2(OO3)C3CC4CC(C3)CC2C4)cc1` (stereo not drawn), the IC50 is over 1 µg/mL.
Still for that read-out and setting: next, `CCCC1(CCC)CC2(OO1)C1CC3CC(C1)CC2C3` (stereo not drawn): 0.12 µg/mL (≈ 0.431 µM).
`C1CCC2(CC1)CC1(CCCCC1)OO2` showed an IC50 of 0.041 µg/mL (≈ 0.195 µM).
In turn, `c1ccc(C2CC3(CCCCC3)OO2)cc1` (stereo not drawn) had an IC50 of 0.44 µg/mL (≈ 2.02 µM).
On the same count and under the same terms, the same measure for `CC(C)(C)C1CCC2(CC1)CC1(CCCC1)OO2` (stereo not drawn): 0.13 µg/mL (≈ 0.515 µM).

In the next assay the test system is Plasmodium falciparum. As to the kind of experiment: Antimalarial activity against chloroquine-sensitive Plasmodium falciparum NF54. It is filed as functional, organism-based.
Conditions: not given
The procedure, abridged:
as §1
On to `CC(C)(C)C1CCC2(CC1)CC1(CCCCC1)OO2` (stereo not drawn), for which the IC50 worked out at 0.12 µg/mL (≈ 0.45 µM).
`c1ccc(C2CCC3(CC2)CC2(CCCCC2)OO3)cc1` (stereo not drawn) yielded an IC50 of 0.093 µg/mL (≈ 0.325 µM).
On the same count and under the same terms, next, `C1CCC2(CC1)CC1(CCCC1)OO2`: 0.062 µg/mL (≈ 0.316 µM); `c1ccc(C2CCC3(CC2)CC2(CCCC2)OO3)cc1` (stereo not drawn): 0.083 µg/mL (≈ 0.305 µM); `CCCC1(CCC)CC2(CCCCC2)OO1`: 0.36 µg/mL (≈ 1.59 µM).
Take `CCOC(=O)CCC1(C)CC2(CCCCC2)OO1` (stereo not drawn): the IC50 worked out at 0.081 µg/mL (≈ 0.316 µM).
On the same count and under the same terms, the same measure for `CC1(CCC(=O)O)CC2(CCCCC2)OO1` (stereo not drawn): over 1 µg/mL; for `CC1(CCCO)CC2(CCCCC2)OO1` (stereo not drawn): 0.08 µg/mL (≈ 0.373 µM).
`C1CCC2(CC1)CC1(OO2)C2CC3CC(C2)CC1C3` (stereo not drawn) returned an IC50 of 0.66 µg/mL (≈ 2.52 µM).
On the same count and under the same terms, the same measure for `c1ccc(C2CCC3(CC2)CC2(OO3)C3CC4CC(C3)CC2C4)cc1` (stereo not drawn): over 1 µg/mL.
Regarding `CCCC1(CCC)CC2(OO1)C1CC3CC(C1)CC2C3` (stereo not drawn), 0.12 µg/mL (≈ 0.431 µM) corresponded to half-maximal inhibition (IC50).
On the same count and under the same terms, next, `C1CCC2(CC1)CC1(CCCCC1)OO2`: 0.11 µg/mL (≈ 0.523 µM).
The same measure, in the same setting: the same measure for `c1ccc(C2CC3(CCCCC3)OO2)cc1` (stereo not drawn): 0.66 µg/mL (≈ 3.02 µM); for `CC(C)(C)C1CCC2(CC1)CC1(CCCC1)OO2` (stereo not drawn): 0.18 µg/mL (≈ 0.713 µM).

Another assay has as its system Plasmodium berghei. As to the kind of experiment: Antimalarial activity as reduced parasitaemia against Plasmodium berghei infected NMRI mice (Mus musculus) at 100 mg/kg peroral dose 3 days post-infection. The assay is classed as functional. Also on record: scale not given: the % may be the effect or the level left. As to conditions: route oral. The procedure, abridged: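 Groups of three NMRI mice infected with P. berghei were dosed orally 1 day after infection with 100 mg/kg, dissolved or suspended in 3% ethanol/7% Tween-80 vehicle. Percent reduction in parasitemia was read on day 3 post-infection against an untreated control group; individual measurements generally within 10%.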
`CC(C)(C)C1CCC2(CC1)CC1(CCCCC1)OO2` (stereo not drawn): the Activity was determined as 30%.
`c1ccc(C2CCC3(CC2)CC2(CCCCC2)OO3)cc1` (stereo not drawn) displayed an Activity of 84%.
The same measure, in the same setting: next, `C1CCC2(CC1)CC1(CCCC1)OO2`: 0%; `c1ccc(C2CCC3(CC2)CC2(CCCC2)OO3)cc1` (stereo not drawn): 49%; `CCCC1(CCC)CC2(CCCCC2)OO1`: 0%.
Same read-out and setting: next, `CCOC(=O)CCC1(C)CC2(CCCCC2)OO1` (stereo not drawn): 18%; `CC1(CCC(=O)O)CC2(CCCCC2)OO1` (stereo not drawn): 0%.
Take `CC1(CCCO)CC2(CCCCC2)OO1` (stereo not drawn): the Activity was found to be 0%.
For `C1CCC2(CC1)CC1(OO2)C2CC3CC(C2)CC1C3` (stereo not drawn), the Activity is 0%.
Still for that read-out and setting: next, `c1ccc(C2CCC3(CC2)CC2(OO3)C3CC4CC(C3)CC2C4)cc1` (stereo not drawn): 0%; `CCCC1(CCC)CC2(OO1)C1CC3CC(C1)CC2C3` (stereo not drawn): 6%.
Compound `C1CCC2(CC1)CC1(CCCCC1)OO2` yielded an Activity of 0%.
The same measure, in the same setting: the same measure for `c1ccc(C2CC3(CCCCC3)OO2)cc1` (stereo not drawn): 0%; for `CC(C)(C)C1CCC2(CC1)CC1(CCCC1)OO2` (stereo not drawn): 45%.

The next assay deals with Plasmodium falciparum. As to the kind of experiment: Antimalarial activity against Plasmodium falciparum. It is filed as functional, organism-based.
Conditions: not given
The procedure, abridged: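 In vitro assay against chloroquine-resistant K1 and chloroquine-sensitive NF54 strains of P. falciparum. IC50 is reported in ng/mL as the mean of 2-3 determinations per strain, and individual measurements generally differed by less than 50%.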
The compound `OC1(CC2(O)C3CC4CC(C3)CC2C4)CCCCC1` (stereo not drawn) displayed an IC50 of over 1 µg/mL.
